The nature of experiment [1]: Blockade of voltage-gated potassium channel assessed as inhibition of fast transient potassium current in Sprague-Dawley rat hippocampal neurons by whole cell voltage clamp method. It is filed as tissue-based. Particulars: Hippocampus. Put shortly: (§1)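 CA1 pyramidal neurons were acutely dissociated from 5- to 9-day-old Sprague-Dawley rats (500 µm minislices, protease XXIII 3 mg/mL, 32 °C, 8 min). Whole-cell voltage clamp was run at 21-23 °C with KCl 140 mM pipettes and leak subtraction. Compound was applied externally by rapid solution changer across a concentration range. IA was read as peak amplitude and IK at 300 ms latency. IC50 came from concentration-response curve fitting.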

The nature of experiment [2]: Blockade of voltage-gated potassium channel assessed by inhibition of delayed rectifier potassium current in Sprague-Dawley rat hippocampal neurons by whole cell voltage clamp method. As to conditions: Hippocampus. It is filed as tissue-based. In a few lines:
as §1

Experiment [3] deals with Hippocampus. Put plainly: Inhibition of delayed rectifier potassium current in Sprague-Dawley rat hippocampal neurons at 100 uM. It is filed as functional, tissue-based. In a few lines:
(§2)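 IK was recorded by whole-cell voltage clamp (21-23 °C, 3-4 MΩ KCl-based pipettes) in dissociated CA1 pyramidal neurons from 5- to 9-day-old Sprague-Dawley rats. Compound was applied intracellularly at the stated concentration. IK amplitude was measured at 300 ms latency, normalized and followed over time after application. Values are mean ± SEM, n = 5.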

In experiment [4] the test system is Hippocampus. The experiment is described as follows: Inhibition of fast transient potassium current in Sprague-Dawley rat hippocampal neurons at 100 uM by whole cell voltage clamp method. It is filed as functional. Put shortly: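 In the primary screen, 100 µM compound was dissolved in external solution and delivered by rapid solution changer to dissociated CA1 pyramidal neurons from 5- to 9-day-old Sprague-Dawley rats. Whole-cell voltage clamp was run at 21-23 °C, with series resistance compensated 75-85% and online leak subtraction. Fast transient K+ current (IA) was measured as peak amplitude.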

The species entered for experiment [5] is Rattus norvegicus. The experiment is described as follows: Selectivity for inhibition of delayed rectifier potassium current over inhibition of fast transient potassium current at potassium channel in Sprague-Dawley rat hippocampal neurons. It is filed as tissue-based. Particulars: Hippocampus.
Experiment [6] has as its system Hippocampus. Put plainly: Inhibition of delayed rectifier potassium current in Sprague-Dawley rat hippocampal neurons at 300 uM. In kind it is functional, tissue-based. In a few lines:
as §2

Experiment [7] concerns Hippocampus. The experiment is described as follows: Inhibition of delayed rectifier potassium current in Sprague-Dawley rat hippocampal neurons at 10 uM. In kind it is functional, tissue-based. In a few lines: as §2
In experiment [8] the test system is Hippocampus. The experiment is described as follows: Inhibition of delayed rectifier potassium current in Sprague-Dawley rat hippocampal neurons at 1 mM. In kind it is functional, tissue-based. In a few lines: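 CA1 pyramidal neurons acutely dissociated from 5- to 9-day-old Sprague-Dawley rats (protease XXIII 3 mg/mL, 32 °C, 8 min). Whole-cell voltage clamp at 21-23 °C, 3-4 MΩ electrodes with KCl pipet solution, 75-85% series-resistance compensation, online leak subtraction. Compound dissolved in external solution and delivered by rapid solution changer. IK amplitude read at 300 ms latency.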

The test system of experiment [9] is Hippocampus. Put plainly: Inhibition of delayed rectifier potassium current in Sprague-Dawley rat hippocampal neurons at 30 uM. In kind it is functional, tissue-based. In a few lines:
as §2

Each structure is given as a SMILES string. Activity calls are given as the source filed them. No cut-off for these calls is given here.

For orientation: IC50 means the point on the concentration scale where inhibition reaches its midpoint. As a reminder, the inhibition is the drop in the measured response relative to a control, in per cent. High values mean a response far below the control, low ones a response near the control. For `O=S(=O)(CCN1CCN(Cc2ccccc2)CC1)c1ccc(Cl)cc1`, the IC50 in [1] was determined as 980 µM; in [2], 60 µM. Also, the result in [3] was inactive. Besides, in experiment [4], at 100 µM the inhibition was 11%. Moreover, in experiment [5], the Ratio IC50 was 16.3.
With `NC(COc1ccccc1)c1ccc2c(c1)OCCO2` (stereo not given), the values for the IC50 in experiment [1] and in [2] were 737 µM and 67 µM, respectively. Further, in experiment [3], the outcome was inactive. The inhibition at 100 µM in experiment [4] amounted to 20%. Moreover, the Ratio IC50 in experiment [5] is 11.
With `Cc1nc(-c2cccnc2)nc(NCCN)c1Cl`, the values for the IC50 in experiment [1] and in experiment [2] were 244 µM and 83 µM, respectively. Also, the result in [6] was inactive. The same compound showed an inhibition at 100 µM in experiment [4] of 9%. The Ratio IC50 in experiment [5] came to 2.9.
For the compound `Cc1ccc(S(=O)(=O)NCCOCCOCCOCCNS(=O)(=O)c2ccc(C)cc2)cc1`, the IC50 in experiment [1] came out at 28 µM; in experiment [2], 2.1 µM. Besides, the outcome in experiment [7] and in experiment [6] was inactive. The compound also showed an inhibition at 100 µM in experiment [4] of 63%. Moreover, the Ratio IC50 in [5] is 13.3.
For the compound `COc1ccc2c(CCN)c[nH]c2c1`, the results for the IC50 in [1] and in experiment [2] were 524 µM and 972 µM, respectively. The result in [8] was inactive. For the same compound, the inhibition at 100 µM in experiment [4] stood at 10%.
With `NCCNS(=O)(=O)c1cccc2c(Cl)cccc12`, the values for the concentration for half-maximal inhibition (IC50) in experiment [1] and in experiment [2] were 124 µM and 18 µM, respectively. The outcome in experiment [9] was inactive. The inhibition at 100 µM in [4] came to 27%. The Ratio IC50 in experiment [5] was determined as 6.9.
